Compound activity deposited in PubChem BioAssay by several laboratories.
Most compounds without a hit are left out; they make up all but 1.5% or so of the library.
CSN deneddyl inh – CSN deneddylation inhibition; Purified CSN, SCF-Nedd8-OG deneddylation, fluorescence polarization; inhibition, % at 12.5 µM; 360,000 compounds, 0.38% hits;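 active = pattern-corrected inhibition above about 35%, with an unprinted fluorescence ratio check between 0.5 and 1.5, limit read from the data, passing the limit was not always enough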
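Material: purified human Csn5 enzyme expressed in HEK293T cells / Medium: Tris buffer pH 7.5, NaCl, DTT, Tween-20, trehalose, ovalbumin / Compound dosing: 12.5 µM single point / Schedule: 90 min incubation of compound, enzyme and substrate at room temperature / Signal: fluorescence polarization of the substrate / Control set: no-enzyme wells high, enzyme-with-substrate wells low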
HNF4A DNA FP – change in binding of human HNF4 alpha to DNA; AID 1224865; P41235; HNF4a-FITC DNA binding, fluorescence polarization, 1 h; 360,000 compounds, 0.3% hits; activity change, % at 10 µM; in the data active = activity change above about 30%, passing the limit was not always enough
Rpn11 block – blocks the human proteasome subunit Rpn11 | human 26S proteasome, Ub4-pepOG fluorescence polarization; 20S core pre-blocked with epoxomicin | 360,000 compounds, 0.59% hits | O00487 | calls only at 20 µM;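 active = inhibition at 20 µM, scaled to each plate's controls, above about 33%, limit read from the data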
Target sequence (O00487 whole entry, looked up): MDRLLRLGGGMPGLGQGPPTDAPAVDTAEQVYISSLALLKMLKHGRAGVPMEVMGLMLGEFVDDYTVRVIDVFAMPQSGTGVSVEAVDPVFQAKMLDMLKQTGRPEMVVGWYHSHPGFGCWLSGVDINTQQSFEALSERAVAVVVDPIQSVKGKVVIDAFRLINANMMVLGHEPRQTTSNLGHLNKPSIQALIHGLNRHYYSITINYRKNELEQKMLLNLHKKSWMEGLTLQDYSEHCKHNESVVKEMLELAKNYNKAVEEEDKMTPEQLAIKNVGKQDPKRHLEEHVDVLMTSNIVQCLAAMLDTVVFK
TPT1 inhibitor – C. albicans TPT1 enzyme inhibition; inhibition, % at 5 µM; recombinant caTPT1, FP RNA substrate dephosphorylation; 300,000 compounds, 0.81% hits;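 active = inhibition above the mean of all tested compounds plus 3 SD, set per screening campaign, cut at about 24% in these data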
Hits are given with their value; n = inactive; x = no result shown; + = active, no number.

SMILES	CSN deneddyl inh	HNF4A DNA FP	Rpn11 block	TPT1 inhibitor
O=c1c2ccccc2nc(/C=C/c2ccc([N+](=O)[O-])o2)n1CCCO	n	74	x	n
CCOC(=O)C1=C(C)N=c2s/c(=C\c3ccc(OC(C)=O)cc3)c(=O)n2C1/C=C/c1ccccc1 (centres undefined)	n	36	n	n
Nc1nc(NCC(=O)O)nc(NC2CCCCC2)c1[N+](=O)[O-]	n	46	n	x
O=C(NCCN1CCC(n2c(=O)[nH]c3ccccc32)CC1)c1cccc2c1-c1ccccc1C2=O	49	n	x	x
COCCNc1cc(N)c([N+](=O)[O-])cc1[N+](=O)[O-]	n	45	n	n
C#CCOCCOCCOCCNc1nc(N2CCN(C(=O)C([C@@H](C)O)n3cc([C@@H](N)CCCCN)nn3)CC2)nc(N2CCN(C(=O)[C@H](CCCN=C(N)N)n3cc(C(N)[C@@H](C)CC)nn3)CC2)n1 (some centres undefined)	n	61	n	x
CCOC(=O)C1=C(C)N=c2sc(=Cc3ccc(OCC(=O)O)cc3)c(=O)n2C1c1ccc(Cl)cc1 (centres undefined)	35	n	x	x
O=C(Nc1ccc(S(=O)(=O)Nc2nccs2)cc1)c1ccncc1	n	n	n	x
COc1ccccc1-c1cnc(C(O)c2ccc(C)cc2)[nH]1 (centres undefined)	n	n	n	x
O=c1oc2ccccc2n1CCn1c2ccccc2c2nc3ccccc3nc21	52	n	n	n
O=C(Cc1ccccc1)N/N=C/c1ccc(-c2ccc([N+](=O)[O-])cc2)o1	n	n	n	n
O=C(c1ccc(Br)o1)N1CCC(Cc2ccccc2)CC1	93	n	n	n
CSc1cccc(NC(=O)C(=O)NCc2ccccc2)c1	n	n	n	n
CN1CCC(N2CCN(C3CN(C4CCCC4)S(=O)(=O)C3)CC2)CC1 (centres undefined)	144	n	n	x
CCCCC(=O)N1CCN(c2nc3ccc(OCC)cc3s2)CC1	63	n	n	n
CCOc1cc(Br)cc(/C=C2\SC(=Nc3ccccc3)NC2=O)c1O	n	n	n	n
Nc1nonc1-n1nnc(C(=O)N/N=C/c2cc(Br)ccc2O)c1CNc1ccccc1	n	n	n	n
Cc1snc(SCc2cccc(Cl)c2)c1C#N	n	n	n	n
CC(=O)NC(=S)NNC(=O)C(c1ccccc1)c1ccccc1	77	n	n	n
O=C(NC1CC1)c1ccc2sc([C@H]3C[C@H](O)[C@@H](CO)O3)nc2c1	n	n	n	x
CC(OC(=O)CC(C)c1ccccc1)C(=O)Nc1ccc(Cl)cn1 (centres undefined)	43	n	n	x
CCOc1ccc(C(=O)c2ccccc2C(=O)O)cc1OCC	57	n	n	n
CCCCCCn1cc(CN2CC(N3CCN(Cc4cccc(C)c4)CC3)CS2(=O)=O)nn1 (centres undefined)	n	n	x	x
O=C(Nc1ccc(C(=O)OC2CCCCC2)cc1)c1ccncc1	n	n	n	n
O=C1NC[C@@H](Cc2cccc3ccccc23)N(CCc2cccc(F)c2)C1=O	54	n	x	x
SMILES	CSN deneddyl inh	HNF4A DNA FP	Rpn11 block	TPT1 inhibitor
c1ccc(-c2nccc(-c3ccc(-n4cnc5ccccc54)cc3)n2)cc1	73	n	n	n
CN(C(=S)NC(=O)c1ccccc1)C1CCCCC1	46	n	n	n
C#CCOCCOCCOCCNc1nc(N2CCN(C(=O)CCCCCCCCCCNC(=O)[C@@H](CCSC)n3cc(CCO)nn3)CC2)nc(N2CCN(C(=O)CCCCCCCCCCNC(=O)[C@H](CCCN=C(N)N)n3cc(C[C@@H](C)CC)nn3)CC2)n1	131	n	+	n
O=C1CSc2ccc(S(=O)(=O)N3CCN(c4ccccc4)CC3)cc2N1	n	n	n	n
CN1C2CCC1/C(=C\c1ccc(F)cc1)C(=O)/C2=C/c1ccc(F)cc1	n	n	n	n
Cc1ccc(NCCN(C)C)c2c(=O)c3cc(O)ccc3sc12	n	52	n	x
CC(=O)C1=C(C)NC(SCC(=O)c2cc(Cl)ccc2Cl)=C(C#N)C1c1ccco1 (centres undefined)	n	n	+	n
CN1C(=O)C(C)(C)c2cc(S(=O)(=O)N3CCCC(C(=O)NCc4ccc(Cl)cc4)C3)ccc21 (centres undefined)	n	n	n	n
CC1(C(=O)NCc2cccc3ccccc23)CCN1C(=O)Cc1ccc(-c2ccccc2)cc1 (centres undefined)	n	n	n	x
O=C(Nc1nnc(CCN2CCCCC2)s1)c1ccc(Cl)cc1Cl	n	n	n	n
COC(=O)c1sccc1-n1cccc1C(=O)C(=O)N1CCOCC1	n	40	n	n
Cc1ccc(/C=C2\SC(=S)N(CCCC(=O)Nc3ccccn3)C2=O)cc1	n	n	n	n
O=C(NC(=S)Nc1ccc(-c2ccc(CO)o2)cc1)c1cccs1	40	n	n	n
C#CCOCCOCCOCCNc1nc(N2CCN(C(=O)CCCCCCCCCCNC(=O)[C@H](CCCCN)n3cc(C[C@@H](C)CC)nn3)CC2)nc(N2CCN(C(=O)CCCCCCCCCCNC(=O)[C@@H]([C@H](C)O)n3cc(C)nn3)CC2)n1	66	65	n	n
COC(=O)c1ccccc1N(C)S(=O)(=O)c1cc2c3c(c1)CCC(=O)N3CCC2	n	n	n	n
CCOC(=O)C1C(c2cc(OC)c(OC)c(OC)c2)NC(=S)NC1(O)C(F)(F)F (centres undefined)	37	n	n	n
